# According to ChEMBL document CHEMBL4689842, “EUbOPEN Chemogenomics Library wave 1” (2021):
# Tests used:
# Format in all cases: toxicity, cell-based
# HEK-293T = test: Incucyte cell viability with HEK293T; conditions: human, 10 µM, compound concentration 10 uM; also: filed as whole numbers so only -1 and 0 and 1 occur
# U2OS [1] = test: Incucyte cell viability with U2OS; conditions: human, 10 µM, compound concentration 10 uM; also: filed as whole numbers so only -1 and 0 and 1 occur
# U2OS [2] = test: Multiplex assay against U2OS; conditions: human
# Method in brief: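 Live cells carried four stains from seeding: Hoechst33342, BioTracker Green Microtubule Cytoskeleton Dye, MitoTracker Red and Annexin V Alexa Fluor 680. They were imaged on a CQ1 microscope at 37°C and 5% CO2 after compound addition. Using CellPathfinder machine-learning gating, cells were split into Hoechst high-intensity objects or normal cells, normal cells into healthy, pyknosed or fragmented nuclei, and pyknosed cells into mitotic or apoptotic; tubulin, mitochondrial-mass and membrane-permeability phenotypes are per cents of healthy-nucleus cells.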
# [3] = 0 h, replicate number 1, timepoint 0 hours
# [4] = 12 h, replicate number 1, timepoint 12 hours
# [5] = 18 h, replicate number 1, timepoint 18 hours
# [6] = 24 h, replicate number 1, timepoint 24 hours
# [7] = 12 h, 1 µM, compound concentration 1 uM, replicate 1
# [8] = 12 h, 1 µM, compound concentration 1 uM, replicate 2
# [9] = 12 h, 10 µM, compound concentration 10 uM, replicate 1
# [10] = 12 h, 10 µM, compound concentration 10 uM, replicate 2
# [11] = 24 h, 1 µM, compound concentration 1 uM, replicate 1
# [12] = 24 h, 1 µM, compound concentration 1 uM, replicate 2
# [13] = 24 h, 10 µM, compound concentration 10 uM, replicate 1
# [14] = 24 h, 10 µM, compound concentration 10 uM, replicate 2
# [15] = 48 h, 1 µM, compound concentration 1 uM, replicate 1
# [16] = 48 h, 1 µM, compound concentration 1 uM, replicate 2
# [17] = 48 h, 10 µM, compound concentration 10 uM, replicate 1
# [18] = 48 h, 10 µM, compound concentration 10 uM, replicate 2
structure (smiles),measurement,setting,value
CC(Cc1ccc(O)c(O)c1)C(C)Cc1ccc(O)c(O)c1 (centres undefined) [NORDIHYDROGUAIARETIC ACID],Growth Rate,HEK-293T; [3],1
same,Growth Rate,"HEK-293T; 0 h, replicate number 2, timepoint 0 hours",0
same,Growth Rate,"HEK-293T; 6 h, replicate number 1, timepoint 6 hours",0
same,Growth Rate,HEK-293T; [4],0
same,Growth Rate,HEK-293T; [5],0
same,Growth Rate,HEK-293T; [6],0
same,Growth Rate,U2OS [1]; [3],0
same,Growth Rate,"U2OS [1]; 6 h, replicate number 2, timepoint 6 hours",0
same,Growth Rate,U2OS [1]; [4],0
same,Growth Rate,U2OS [1]; [5],0
same,Growth Rate,U2OS [1]; [6],0
same,Population Apoptotic (%),U2OS [2]; [7],64%
same,Population Fragmented Nuclei (%),U2OS [2]; [7],11%
same,Population Healthy Nuclei (%),U2OS [2]; [7],75%
same,Population Hoechst High Intensity Objects (%),U2OS [2]; [7],8%
same,Population Membrane Permeable-Phenotype (%),U2OS [2]; [7],3%
same,Population Mitochondria Different-Phenotype (%),U2OS [2]; [7],8%
same,Population Mitotic Cells (%),U2OS [2]; [7],35%
same,Population Normal (%),U2OS [2]; [7],91%
same,Population Pyknosed Nuclei (%),U2OS [2]; [7],12%
same,Population Tubulin-Different-Phenotype (%),U2OS [2]; [7],10%
same,Population Apoptotic (%),U2OS [2]; [8],0%
same,Population Fragmented Nuclei (%),U2OS [2]; [8],3%
same,Population Healthy Nuclei (%),U2OS [2]; [8],93%
same,Population Hoechst High Intensity Objects (%),U2OS [2]; [8],15%
same,Population Membrane Permeable-Phenotype (%),U2OS [2]; [8],0%
same,Population Mitochondria Different-Phenotype (%),U2OS [2]; [8],1%
same,Population Mitotic Cells (%),U2OS [2]; [8],100%
same,Population Normal (%),U2OS [2]; [8],84%
same,Population Pyknosed Nuclei (%),U2OS [2]; [8],3%
same,Population Tubulin-Different-Phenotype (%),U2OS [2]; [8],25%
same,Population Apoptotic (%),U2OS [2]; [9],35%
same,Population Fragmented Nuclei (%),U2OS [2]; [9],19%
same,Population Healthy Nuclei (%),U2OS [2]; [9],64%
same,Population Hoechst High Intensity Objects (%),U2OS [2]; [9],14%
same,Population Membrane Permeable-Phenotype (%),U2OS [2]; [9],7%
same,Population Mitochondria Different-Phenotype (%),U2OS [2]; [9],12%
same,Population Mitotic Cells (%),U2OS [2]; [9],64%
same,Population Normal (%),U2OS [2]; [9],85%
same,Population Pyknosed Nuclei (%),U2OS [2]; [9],16%
same,Population Tubulin-Different-Phenotype (%),U2OS [2]; [9],30%
same,Population Apoptotic (%),U2OS [2]; [10],0%
same,Population Fragmented Nuclei (%),U2OS [2]; [10],2%
same,Population Healthy Nuclei (%),U2OS [2]; [10],91%
same,Population Hoechst High Intensity Objects (%),U2OS [2]; [10],6%
same,Population Membrane Permeable-Phenotype (%),U2OS [2]; [10],2%
same,Population Mitochondria Different-Phenotype (%),U2OS [2]; [10],10%
same,Population Mitotic Cells (%),U2OS [2]; [10],100%
same,Population Normal (%),U2OS [2]; [10],93%
same,Population Pyknosed Nuclei (%),U2OS [2]; [10],5%
same,Population Tubulin-Different-Phenotype (%),U2OS [2]; [10],38%
same,Population Apoptotic (%),U2OS [2]; [11],45%
same,Population Fragmented Nuclei (%),U2OS [2]; [11],12%
same,Population Healthy Nuclei (%),U2OS [2]; [11],78%
same,Population Hoechst High Intensity Objects (%),U2OS [2]; [11],7%
same,Population Membrane Permeable-Phenotype (%),U2OS [2]; [11],4%
same,Population Mitochondria Different-Phenotype (%),U2OS [2]; [11],7%
same,Population Mitotic Cells (%),U2OS [2]; [11],54%
same,Population Normal (%),U2OS [2]; [11],92%
same,Population Pyknosed Nuclei (%),U2OS [2]; [11],8%
same,Population Tubulin-Different-Phenotype (%),U2OS [2]; [11],11%
same,Population Apoptotic (%),U2OS [2]; [12],0%
same,Population Fragmented Nuclei (%),U2OS [2]; [12],2%
same,Population Healthy Nuclei (%),U2OS [2]; [12],94%
same,Population Membrane Permeable-Phenotype (%),U2OS [2]; [12],0%
same,Population Mitochondria Different-Phenotype (%),U2OS [2]; [12],8%
same,Population Mitotic Cells (%),U2OS [2]; [12],100%
same,Population Pyknosed Nuclei (%),U2OS [2]; [12],2%
same,Population Tubulin-Different-Phenotype (%),U2OS [2]; [12],23%
same,Population Apoptotic (%),U2OS [2]; [13],61%
same,Population Fragmented Nuclei (%),U2OS [2]; [13],18%
same,Population Healthy Nuclei (%),U2OS [2]; [13],68%
same,Population Hoechst High Intensity Objects (%),U2OS [2]; [13],14%
same,Population Membrane Permeable-Phenotype (%),U2OS [2]; [13],10%
same,Population Mitochondria Different-Phenotype (%),U2OS [2]; [13],15%
same,Population Mitotic Cells (%),U2OS [2]; [13],38%
same,Population Normal (%),U2OS [2]; [13],85%
same,Population Pyknosed Nuclei (%),U2OS [2]; [13],12%
same,Population Tubulin-Different-Phenotype (%),U2OS [2]; [13],59%
same,Population Apoptotic (%),U2OS [2]; [14],16%
same,Population Fragmented Nuclei (%),U2OS [2]; [14],2%
same,Population Healthy Nuclei (%),U2OS [2]; [14],90%
same,Population Hoechst High Intensity Objects (%),U2OS [2]; [14],5%
same,Population Membrane Permeable-Phenotype (%),U2OS [2]; [14],1%
same,Population Mitochondria Different-Phenotype (%),U2OS [2]; [14],9%
same,Population Mitotic Cells (%),U2OS [2]; [14],83%
same,Population Normal (%),U2OS [2]; [14],94%
same,Population Pyknosed Nuclei (%),U2OS [2]; [14],7%
same,Population Tubulin-Different-Phenotype (%),U2OS [2]; [14],61%
same,Population Apoptotic (%),U2OS [2]; [15],43%
same,Population Fragmented Nuclei (%),U2OS [2]; [15],9%
same,Population Healthy Nuclei (%),U2OS [2]; [15],81%
same,Population Hoechst High Intensity Objects (%),U2OS [2]; [15],2%
same,Population Membrane Permeable-Phenotype (%),U2OS [2]; [15],2%
same,Population Mitochondria Different-Phenotype (%),U2OS [2]; [15],18%
same,Population Mitotic Cells (%),U2OS [2]; [15],56%
same,Population Normal (%),U2OS [2]; [15],97%
same,Population Pyknosed Nuclei (%),U2OS [2]; [15],8%
same,Population Tubulin-Different-Phenotype (%),U2OS [2]; [15],14%
same,Population Apoptotic (%),U2OS [2]; [16],20%
same,Population Fragmented Nuclei (%),U2OS [2]; [16],8%
same,Population Healthy Nuclei (%),U2OS [2]; [16],86%
same,Population Hoechst High Intensity Objects (%),U2OS [2]; [16],6%
same,Population Membrane Permeable-Phenotype (%),U2OS [2]; [16],4%
same,Population Mitochondria Different-Phenotype (%),U2OS [2]; [16],9%
same,Population Mitotic Cells (%),U2OS [2]; [16],80%
same,Population Normal (%),U2OS [2]; [16],93%
same,Population Pyknosed Nuclei (%),U2OS [2]; [16],5%
same,Population Tubulin-Different-Phenotype (%),U2OS [2]; [16],30%
same,Population Apoptotic (%),U2OS [2]; [17],72%
same,Population Fragmented Nuclei (%),U2OS [2]; [17],15%
same,Population Healthy Nuclei (%),U2OS [2]; [17],74%
same,Population Hoechst High Intensity Objects (%),U2OS [2]; [17],9%
same,Population Membrane Permeable-Phenotype (%),U2OS [2]; [17],6%
same,Population Mitochondria Different-Phenotype (%),U2OS [2]; [17],18%
same,Population Mitotic Cells (%),U2OS [2]; [17],27%
same,Population Normal (%),U2OS [2]; [17],90%
same,Population Pyknosed Nuclei (%),U2OS [2]; [17],9%
same,Population Tubulin-Different-Phenotype (%),U2OS [2]; [17],76%
same,Population Apoptotic (%),U2OS [2]; [18],66%
same,Population Fragmented Nuclei (%),U2OS [2]; [18],1%
same,Population Healthy Nuclei (%),U2OS [2]; [18],92%
same,Population Hoechst High Intensity Objects (%),U2OS [2]; [18],6%
same,Population Membrane Permeable-Phenotype (%),U2OS [2]; [18],4%
same,Population Mitochondria Different-Phenotype (%),U2OS [2]; [18],16%
same,Population Mitotic Cells (%),U2OS [2]; [18],33%
same,Population Normal (%),U2OS [2]; [18],93%
same,Population Pyknosed Nuclei (%),U2OS [2]; [18],6%
same,Population Tubulin-Different-Phenotype (%),U2OS [2]; [18],77%
